{"source": "ChEMBL document CHEMBL3425461", "about": "“Positron emission tomography to elucidate pharmacokinetic differences of regioisomeric retinoid x receptor agonists” (ACS Med Chem Lett, 2015)", "key": {"[1]": {"test": "Retention time of the compound by HPLC method", "type": "physicochemical", "in_short": "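Reversed-phase HPLC, 3 μm column, 0.7 mL/min, methanol/25 mM ammonium acetate pH 5.0 (80:20 v/v) mobile phase, UV detection at 260 nm.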"}, "[2]": {"test": "AUC in mouse blood at 30 mg/kg, po", "type": "ADME, organism-based", "set-up": "dose 30 mg/kg, route oral", "in_short": "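AUC at 30 mg/kg p.o. in mice taken from earlier work; skip.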"}, "[3]": {"test": "Drug level in ICR mouse plasma at 30 mg/kg, po administered as single dose measured after 1 hr", "type": "ADME, organism-based", "set-up": "dose 30 mg/kg, route oral", "in_short": "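Single oral dose of 30 mg/kg given as 0.5% CMC suspension to mice; blood and brain concentrations of non-radioactive compound measured 1 h after dosing.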"}, "[4]": {"test": "Drug level in ICR mouse brain at 30 mg/kg, po administered as single dose measured after 1 hr"}, "[5]": {"test": "Ratio of drug level in brain to plasma of ICR mouse at 30 mg/kg, po administered as single dose measured after 1 hr"}, "[6]": {"molecular_target": "T1, Retinoic acid receptor RXR-alpha (Homo sapiens, UniProt P19793)", "T1 sequence (P19793 whole entry)": "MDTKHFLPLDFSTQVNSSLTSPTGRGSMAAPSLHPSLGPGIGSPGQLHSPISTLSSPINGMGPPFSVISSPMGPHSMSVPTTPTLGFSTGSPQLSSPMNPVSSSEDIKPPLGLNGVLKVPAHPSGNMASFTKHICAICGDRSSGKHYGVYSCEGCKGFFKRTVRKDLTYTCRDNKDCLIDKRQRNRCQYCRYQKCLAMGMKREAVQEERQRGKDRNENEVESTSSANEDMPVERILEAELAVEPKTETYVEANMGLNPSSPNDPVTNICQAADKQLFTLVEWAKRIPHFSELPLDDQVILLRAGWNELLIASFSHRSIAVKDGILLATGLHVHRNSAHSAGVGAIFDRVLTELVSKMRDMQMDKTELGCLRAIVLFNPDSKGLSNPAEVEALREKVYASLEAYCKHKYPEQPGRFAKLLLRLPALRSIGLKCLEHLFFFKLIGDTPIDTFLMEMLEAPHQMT", "test": "Agonist activity at RXRalpha (unknown origin) expressed in COS1 cells incubated for 18 hrs by luciferase reporter gene assay", "type": "cell-based, COS-1"}, "Kidney [7]": {"tested_on": "Kidney", "test": "Drug uptake in ICR mouse kidney at 8 to 11 MBq, po by PET/CT imaging method", "type": "ADME, organism-based", "conditions": "in vivo; call rule not given here"}, "Heart [8]": {"tested_on": "Heart", "test": "Drug uptake in ICR mouse heart at 8 to 11 MBq, iv by PET/CT imaging method", "type": "ADME, organism-based", "conditions": "in vivo", "in_short": "(§1)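 Tracer dissolved in EtOH, diluted with saline to 10 MBq, given i.v. or p.o.; 30 min PET/CT scan, images reconstructed at selected times; organ ROIs defined from PET/CT data; uptake expressed as %ID (organ Bq per whole-body Bq) from mean pixel radioactivity; n = 3–5, mean ± SEM; one-way ANOVA then t-test.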"}, "Liver [9]": {"tested_on": "Liver", "test": "Drug uptake in ICR mouse liver at 8 to 11 MBq, iv by PET/CT imaging method", "type": "ADME, organism-based", "conditions": "in vivo", "in_short": "as §1"}, "[10]": {"test": "Drug uptake in ICR mouse gall bladder at 8 to 11 MBq, po by PET/CT imaging method", "type": "ADME, organism-based", "conditions": "in vivo", "in_short": "as §1"}, "Kidney [11]": {"tested_on": "Kidney", "test": "Drug uptake in ICR mouse kidney at 8 to 11 MBq, iv by PET/CT imaging method", "type": "ADME, organism-based", "conditions": "in vivo"}, "[12]": {"test": "Drug uptake in ICR mouse urinary bladder at 8 to 11 MBq, iv by PET/CT imaging method", "type": "ADME, organism-based", "conditions": "in vivo", "in_short": "as §1"}, "Stomach [13]": {"tested_on": "Stomach", "test": "Drug uptake in ICR mouse stomach at 8 to 11 MBq, po after 30 mins by PET/CT imaging method", "type": "ADME, organism-based", "conditions": "in vivo, 0.5 h", "in_short": "as §1"}, "Liver [14]": {"tested_on": "Liver", "test": "Drug uptake in ICR mouse liver at 8 to 11 MBq, po by PET/CT imaging method", "type": "ADME, organism-based", "conditions": "in vivo", "in_short": "as §1"}, "Duodenum [15]": {"tested_on": "Duodenum", "test": "Drug uptake in ICR mouse duodenum at 8 to 11 MBq, iv by PET/CT imaging method", "type": "ADME, organism-based", "conditions": "in vivo", "in_short": "as §1"}, "Stomach [16]": {"tested_on": "Stomach", "test": "Drug uptake in ICR mouse stomach at 8 to 11 MBq, po by PET/CT imaging method", "type": "ADME, organism-based", "conditions": "in vivo", "in_short": "as §1"}, "Duodenum [17]": {"tested_on": "Duodenum", "test": "Drug uptake in ICR mouse duodenum at 8 to 11 MBq, po by PET/CT imaging method", "type": "ADME, organism-based", "conditions": "in vivo", "in_short": "as §1"}, "[18]": {"test": "Drug uptake in ICR mouse gall bladder at 8 to 11 MBq, iv by PET/CT imaging method", "type": "ADME, organism-based", "conditions": "in vivo", "in_short": "as §1"}, "Heart [19]": {"tested_on": "Heart", "test": "Ratio of AUC (0 to 30 mins) in ICR mouse heart at 8 to 11 MBq, po to AUC (0 to 30 mins) in ICR mouse heart at 8 to 11 MBq, iv", "type": "ADME, organism-based", "conditions": "in vivo", "in_short": "(§2)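 Tracer in EtOH diluted with saline to 10 MBq, given i.v. or p.o.; 30 min PET scan; blood radioactivity as %ID/mL from heart %ID divided by heart volume; AUC over 0–30 min; bioavailability as dose-corrected oral AUC over i.v. AUC; n = 3–5, mean ± SEM.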"}, "[20]": {"test": "Drug uptake in ICR mouse urinary bladder at 8 to 11 MBq, po by PET/CT imaging method", "type": "ADME, organism-based", "conditions": "in vivo", "in_short": "as §1"}, "Heart [21]": {"tested_on": "Heart", "test": "Drug uptake in ICR mouse heart at 8 to 11 MBq, iv during 0 to 30 mins by PET imaging method", "type": "ADME, organism-based", "conditions": "in vivo", "in_short": "as §2"}}, "data": [{"compound": "CCN(c1ccc(C(C)C)c(OCC(C)C)c1)c1ccc(C(=O)O)cn1", "values": [{"measurement": "Retention_time", "setting": "[1]", "result": 12.7, "unit": "min"}, {"measurement": "AUC", "setting": "[2]", "result": 1140, "unit": "ng·h/mL"}, {"measurement": "concentration at 1 h", "setting": "[3]", "result": 1320, "unit": "ng/mL"}, {"measurement": "concentration at 1 h", "setting": "[4]", "result": 978, "unit": "ng/mL"}, {"measurement": "Kp at 1 h", "setting": "[5]", "result": 0.74}]}, {"compound": "CCN(c1ccc(C(C)C)c(OCC(C)CF)c1)c1ccc(C(=O)O)cn1", "note": "(stereo unspecified)", "values": [{"measurement": "EC50", "setting": "[6]", "result": 12, "unit": "nM"}, {"measurement": "Retention_time", "setting": "[1]", "result": 7.63, "unit": "min"}]}, {"compound": "CCN(c1ccc(OCC(C)C)c(C(C)C)c1)c1ccc(C(=O)O)cn1", "values": [{"measurement": "EC50", "setting": "[6]", "result": 169, "unit": "nM"}, {"measurement": "Retention_time", "setting": "[1]", "result": 11.7, "unit": "min"}, {"measurement": "AUC", "setting": "[2]", "result": 18800, "unit": "ng·h/mL"}, {"measurement": "concentration at 1 h", "setting": "[3]", "result": 6760, "unit": "ng/mL"}, {"measurement": "concentration at 1 h", "setting": "[4]", "result": 2570, "unit": "ng/mL"}, {"measurement": "Kp at 1 h", "setting": "[5]", "result": 0.38}]}, {"compound": "CCN(c1ccc(OCC(C)CF)c(C(C)C)c1)c1ccc(C(=O)O)cn1", "note": "(stereo unspecified)", "values": [{"measurement": "EC50", "setting": "[6]", "result": 450, "unit": "nM"}, {"measurement": "Retention_time", "setting": "[1]", "result": 6.7, "unit": "min"}]}, {"compound": "CCN(c1ccc(C(C)C)c(OCC(C)C[18F])c1)c1ccc(C(=O)O)cn1", "note": "(stereo unspecified)", "values": [{"measurement": "Drug uptake", "setting": "Kidney [7]", "result": "Not Active"}, {"measurement": "Drug uptake", "setting": "Heart [8]", "result": "Active"}, {"measurement": "Drug uptake", "setting": "Liver [9]", "result": "Active"}, {"measurement": "Drug uptake", "setting": "[10]", "result": "Active"}, {"measurement": "Drug uptake", "setting": "Kidney [11]", "result": "Not Active"}, {"measurement": "Drug uptake", "setting": "[12]", "result": "Not Active"}, {"measurement": "Drug uptake", "setting": "Stomach [13]", "result": "Active"}, {"measurement": "Drug uptake", "setting": "Liver [14]", "result": "Active"}, {"measurement": "Drug uptake", "setting": "Duodenum [15]", "result": "Active"}, {"measurement": "Drug uptake", "setting": "Stomach [16]", "result": "Active"}, {"measurement": "Drug uptake", "setting": "Duodenum [17]", "result": "Active"}, {"measurement": "Drug uptake", "setting": "[18]", "result": "Active"}, {"measurement": "Ratio", "setting": "Heart [19]", "result": 0.18}, {"measurement": "Drug uptake", "setting": "[20]", "result": "Not Active"}]}, {"compound": "CCN(c1ccc(OCC(C)C[18F])c(C(C)C)c1)c1ccc(C(=O)O)cn1", "note": "(stereo unspecified)", "values": [{"measurement": "Drug uptake", "setting": "Kidney [7]", "result": "Not Active"}, {"measurement": "Drug uptake", "setting": "Heart [8]", "result": "Active"}, {"measurement": "Drug uptake", "setting": "Liver [9]", "result": "Active"}, {"measurement": "Drug uptake", "setting": "[10]", "result": "Active"}, {"measurement": "Drug uptake", "setting": "Kidney [11]", "result": "Not Active"}, {"measurement": "Drug uptake", "setting": "[12]", "result": "Not Active"}, {"measurement": "Drug uptake", "setting": "Stomach [13]", "result": "Active"}, {"measurement": "Drug uptake", "setting": "Liver [14]", "result": "Active"}, {"measurement": "Drug uptake", "setting": "Duodenum [15]", "result": "Active"}, {"measurement": "Drug uptake", "setting": "Stomach [16]", "result": "Active"}, {"measurement": "Drug uptake", "setting": "Duodenum [17]", "result": "Active"}, {"measurement": "Drug uptake", "setting": "[18]", "result": "Active"}, {"measurement": "Ratio", "setting": "Heart [19]", "result": 0.43}, {"measurement": "Drug uptake", "setting": "[20]", "result": "Not Active"}]}, {"compound": "CCN(c1ccc(C(C)C)c(OCC(C)C)c1)c1ccc([11C](=O)O)cn1", "values": [{"measurement": "Drug uptake", "setting": "Heart [21]", "result": "Active"}]}, {"compound": "CCN(c1ccc(OCC(C)C)c(C(C)C)c1)c1ccc([11C](=O)O)cn1", "values": [{"measurement": "Drug uptake", "setting": "Heart [21]", "result": "Active"}]}, {"compound": "C=C(c1ccc(C(=O)O)cc1)c1cc2c(cc1C)C(C)(C)CCC2(C)C", "note": "[BEXAROTENE]", "values": [{"measurement": "concentration at 1 h", "setting": "[3]", "result": 4150, "unit": "ng/mL"}]}]}
